# The list is not random: actives were taken first. Their share in the collection is about 1.5%.
# CXCR6 block: CXCR6 (human) receptor inhibition; inhibition, % at 20 µM; CHO-K1 PathHunter CXCR6 beta-arrestin, luminescence; actives 0.36% (n = 360,000); O00574; in the data active means inhibition above about 34%, passing the limit was not always enough;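 further: antagonist mode with CXCL16 agonist at 10 nM final; 0% = 10 nM CXCL16 with DMSO and 100% = unstimulated wells without agonist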
# EBI2 block: antagonists of human EBI2 receptor; P32249; EBI2 beta-arrestin recruitment, luminescence, 7a,25-OHC stimulated; inhibition, % at 5 µM; actives 0.81% (n = 360,000); AID 651636; in the data active means inhibition above about 38%;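 further: enzyme fragment complementation signal reports receptor beta-arrestin coupling in cells; 0% = agonist plus DMSO wells and 100% = wells without agonist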
# CCR6 antag: blocks CCL20-driven beta-arrestin recruitment at human CCR6. P51684. CHO-K1 CCR6 PathHunter beta-arrestin, luminescence, CCL20-stimulated. inhibition, % at 20 µM. actives 0.49% (n = 340,000). AID 493098;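 active means compounds whose inhibition of the agonist-driven luminescence signal at 20 µM reaches about 50%, limit read from the data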;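 further: cells stimulated with CCL20 at 14 nM final; plate controls were DMSO with CCL20 for no effect and DMSO without agonist for full effect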
# APJ antag: blocks the human apelin receptor APJ; inhibition, % at 20 µM; CHO-K1 APJ beta-arrestin complementation, luminescence; actives 0.32% (n = 330,000); P35414;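 active means inhibition above about 40% at 20 µM, limit read from the data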;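 further: cells challenged with 10 nM apelin-13 agonist together with compound; plate controls were apelin-13 plus DMSO wells for no effect and DMSO wells lacking apelin-13 for full effect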
# Target sequence (P35414 whole entry, looked up): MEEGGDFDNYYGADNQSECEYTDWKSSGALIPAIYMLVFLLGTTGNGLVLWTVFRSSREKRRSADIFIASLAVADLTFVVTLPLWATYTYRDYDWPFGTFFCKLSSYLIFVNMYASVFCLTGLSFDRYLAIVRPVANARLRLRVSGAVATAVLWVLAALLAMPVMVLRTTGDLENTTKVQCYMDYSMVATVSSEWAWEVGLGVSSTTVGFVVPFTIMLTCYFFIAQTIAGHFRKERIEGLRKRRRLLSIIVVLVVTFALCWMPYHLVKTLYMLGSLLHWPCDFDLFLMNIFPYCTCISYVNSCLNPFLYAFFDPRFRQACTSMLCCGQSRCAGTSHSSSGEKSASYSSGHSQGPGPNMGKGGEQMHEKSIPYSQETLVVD
# APJ agonist: activates the human apelin receptor APJ; P35414; CHO-K1 APJ PathHunter beta-arrestin, luminescence; 0% DMSO wells, 100% apelin; activation, % at 20 µM; actives 0.11% (n = 330,000); AID 2520;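 active means activation more than six SD over the plate average, tested at 20 µM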;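 further: 0% = DMSO alone and 100% = apelin-13 at 10 nM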
#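 Test system: CHO-K1 APJ beta-arrestin complementation cell line | Compound: Single test compound dose, 20 µM final, 1% DMSO | Incubation: Compound 90 min 25 °C, reagent 1 h | Measured by: beta-gal luminescence | Read-out basis: APJ–arrestin association signal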
# EBI2 antag conf: EBI2 (human) antagonism, single concentration confirmation; inhibition, % at 5 µM; AID 651997; EBI2 beta-arrestin luminescence, 7a,25-OHC antagonism; actives 29% (n = 2,400); shares compounds with EBI2 block;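 active means inhibition of at least 50%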
# EBI2 agonist: EBI2 agonism counter-screen. activation, % at 5 µM. shares compounds with EBI2 block. EBI2-expressing cells, agonist mode, luminescence, 60 min; 0% vehicle, 100% 7α,25-dihydroxycholesterol control. 2,400 tested, under 10 active;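 active means activation of at least 50%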
# bGal cs: counter-screen for EBI2 antagonists: E. coli beta-galactosidase inhibition; shares compounds with EBI2 block; purified beta-galactosidase, luminescent Galacton Star, 15 min; inhibition, % at 5 µM; actives 1% (n = 2,400); AID 652176;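 active means replicate-average signal at least 3 plate SD below neutral wells, shown as high inhibition, flagging enzyme-inhibiting false positives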;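 further: 0% = DMSO wells with enzyme and 100% = wells lacking enzyme; higher means stronger loss of beta-gal luminescence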
# The depositor's hits bear a star; / = no result shown; ! = not confirmed by another sample.
SMILES,CXCR6 block,EBI2 block,CCR6 antag,APJ antag,APJ agonist,EBI2 antag conf,EBI2 agonist,bGal cs
CCCNC(=O)NS(=O)(=O)c1ccc(Cl)cc1,-2,-3,15,-8,-4,/,/,/
CSc1cccc(NC(=O)COC(=O)C2CCN(S(=O)(=O)c3ccccc3)CC2)c1,6,5,5,9,-2,/,/,/
CC1CCc2c(C(=O)Nc3cccc(-c4nn[nH]n4)c3)csc2C1 (stereo not given),-2,-1,5,-13,5,/,/,/
O=C(NCc1cccs1)c1csc([C@@H]2C[C@H](O)[C@@H](CO)O2)n1,-5,0,/,/,/,/,/,/
COc1cccc(-c2cc3nc(-c4ccccc4)cc(N4CCCC(O)C4)n3n2)c1 (stereo not given),-4,47*,1,-7,-1,23,0,-14
CCc1ccc(C(C)NC(=O)/C=C/c2ccc(Br)cc2)cc1 (stereo not given),4,61*,6,-33,1,27,0,-14
COc1cc(C(=O)N2CCN(C(=O)c3cc(-c4ccc(Br)cc4)n[nH]3)CC2)cc(OC)c1OC,2,52*,4,-51,-1,10,-1,-13
Cc1nc(CS(=O)(=O)c2ccccc2)cc(Sc2ccc(Cl)cc2Cl)n1,3,75*,11,10,-1,53*,-1,8
COc1ccc(N2CCN(C(=O)c3cc4c(s3)-c3ccccc3OC4)CC2)cc1,-10,80*,13,7,-3,67*,0,-8
CCC1OC(C(C)C)Cc2[nH][nH]c(=O)c21 (stereo not given),-8,-12,/,/,/,/,/,/
COc1ccc(Br)cc1/C=N/n1c(COc2ccccc2)n[nH]c1=S,6,12,5,-6,-4,/,/,/
CSCCC(NC(=O)c1cccc(S(=O)(=O)N2CCOCC2)c1)C(=O)Nc1cccc(C)c1 (stereo not given),2,-5,-5,-9,0,/,/,/
CN(C)CC(=O)Nc1ccc2c(c1)[C@H]1C[C@H](CC(=O)NCc3ccc4c(c3)OCO4)O[C@H](CO)[C@H]1O2,10,2,/,/,/,/,/,/
NNc1nc(-c2ccccc2)c2cc(Br)ccc2n1,-19,4,22,32,-7,/,/,/
CC(NCC(O)COc1ccc2ccccc2c1)c1ccccc1 (stereo not given),-10,46*,1,18,2,18,0,-6
CC1CCN(C2=NC(=O)/C(=C/c3cn(-c4ccccc4)nc3-c3cccc(S(=O)(=O)N(C)C)c3)S2)CC1,21,48*,14,31,-3,40,-1,-14
O=C(NCCN1C(=O)S/C(=C\c2ccc(Cl)cc2)C1=O)c1ccc(F)c(S(=O)(=O)N2CCOCC2)c1,0,67*,-5,-8,0,48,2,-1
CCOC(=O)N1CCN(C(=O)/C=C/c2ccc3c(c2)OCO3)CC1,-4,59*,6,-1,-4,61*,-1,-15
COc1ccc(N(CC(=O)NCCOc2ccccc2)S(=O)(=O)c2ccc(C)cc2)cc1,3,87*,18,-23,-3,64*,1,2
CCOC(=O)C(=O)N(C)c1c(CC)nc2c(OCc3ccc(OC)cc3)cccn12,8,-6,/,/,/,/,/,/
COc1ccc(-c2ccc(-c3nc4ccc(C)cn4c3NC3CCCCC3)cc2OC)cc1,16,72*,26,-11,9,65*!,0,-11
O=C(Nc1ccc(Oc2ccccc2)nc1)C1CCCCN1Cc1ccc(OCCO)cc1 (stereo not given),-10,66*,2,-22,10,42,-1,12
COc1ccc(OCC(O)Cn2cnc(-c3ccc(Br)cc3)c2)cc1 (stereo not given),-10,48*,-9,2,-3,40,1,6
CC(C)C(NS(=O)(=O)c1ccccc1F)C(=O)OCC(=O)NCc1ccco1 (stereo not given),3,4,-8,17,0,/,/,/
CN(Cc1ccccc1)N=Nc1ccccc1,0,6,/,/,/,/,/,/
SMILES,CXCR6 block,EBI2 block,CCR6 antag,APJ antag,APJ agonist,EBI2 antag conf,EBI2 agonist,bGal cs
COc1ccc(OCCN2CCC(C(=O)NC(c3ccccn3)c3ccccc3OC)CC2)cc1 (stereo not given),-1,4,/,/,/,/,/,/
O=C(NCCc1c[nH]c2ccccc12)C1CCCN(S(=O)(=O)c2ccccc2)C1 (stereo not given),-8,46*,7,15,-2,40,0,-16
CC(=O)N1c2ccc(S(=O)(=O)NCC3CCC(C(=O)NCc4ccc(C)cc4)CC3)cc2CC1C (stereo not given),1,57*,16,9,7,46,0,7
C=CCNc1nc(NCCOc2ccccc2Cl)c2sc(-c3ccccc3)cc2n1,12,42*,/,/,/,31,-2,-7
CC(C)(C)OC(=O)N1CCCC(C(=O)Nc2ccc(C(=O)NCc3ccccc3)cc2)C1 (stereo not given),6,15,9,/,/,/,/,/
O=C(CCC(=O)OCC(=O)c1ccc(Br)cc1)NC1CCCCC1,0,-2,12,17,-7,/,/,/
O=C(NCc1cccs1)c1csc(COCCO)n1,-11,-1,/,/,/,/,/,/
O=C(NCc1ccc(F)cc1)C1CCN(S(=O)(=O)c2ccc(Br)s2)CC1,-2,52*,26,9,-1,19,-1,-4
Cc1ccc(OCC(O)CNS(=O)(=O)c2ccccc2C(=O)N2CCCCC2)cc1 (stereo not given),-8,46*,6,0,-6,7,-1,-13
CCN1CCN(C(=O)/C=C/c2ccc(C)cc2)CC1,4,95*,4,-9,-9,84*,2,5
CCCCn1nnnc1C(c1cc2ccccc2o1)N1CCN(c2cc(C)nc3ccccc23)CC1 (stereo not given),17,21,/,/,/,/,/,/
